# Laboratory results as given in ChEMBL document CHEMBL1909503, “Protective effects of luteolin against apoptotic liver damage induced by D-galactosamine/lipopolysaccharide in mice” (2011).
# The source made the active and inactive calls. The rule behind the calls is not given here.
# Experiments:
# [1] = tested on: Mus musculus; assay: Hepatoprotective activity in GalN/LPS -stimulated ICR mouse assessed as suppression of TRADD expression level at 200 mg/kg, ip administered 1 hr prior to GalN/LPS challenge measured after 3 hrs of GalN/LPS injection by Western blotting; type: functional, organism-based; design: dose 200 mg/kg
# Summary of the method: (§1)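 Male ICR mice (25–30 g), fasted overnight, water ad libitum. Compound suspended in 10% Tween 80–saline, given ip 1 h before ip GalN (700 mg/kg) plus E. coli 026:B6 LPS (10 μg/kg) in PBS. Liver homogenized in lysis buffer; 10 μg protein per lane on 10% SDS-PAGE, semidry transfer to nitrocellulose, blocked in 5% skim milk/TBS. Overnight 4 °C primary antibody; β-actin reference. 8–10 mice per group.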
# [2] = tested on: Mus musculus; assay: Hepatoprotective activity in GalN/LPS -stimulated ICR mouse assessed as decrease in serum alanine amino transferase level at 200 mg/kg, ip administered 1 hr prior to GalN/LPS challenge measured after 8 hrs of GalN/LPS injection; type: functional; details: route intraperitoneal
# Summary of the method: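 Fasted male ICR mice given compound ip in 10% Tween 80–saline 1 h before ip GalN (700 mg/kg)/LPS (10 μg/kg) in PBS. Blood sampled 8 h after challenge; serum ALT measured with an automatic analyzer, reported in U/L. 8–10 mice per group.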
# [3] = tested on: Mus musculus; assay: Hepatoprotective activity in GalN/LPS-stimulated ICR mouse assessed as decrease in ratio of phosphorylated Bim EL protein expression level at 200 mg/kg, ip administered 1 hr prior to GalN/LPS challenge measured after 3 hrs of GalN/LPS injection by Western blotting; type: functional, organism-based; design: dose 200 mg/kg; summary of the method: as §1
# [4] = tested on: Mus musculus; assay: Hepatoprotective activity in GalN/LPS -stimulated ICR mouse assessed as reduction in phosphorylated JNK p-46 expression level at 200 mg/kg, ip administered 1 hr prior to GalN/LPS challenge measured after 3 hrs of GalN/LPS injection by Western blotting; type: functional, organism-based; design: dose 200 mg/kg; summary of the method: as §1
# [5] = tested on: Mus musculus; assay: Hepatoprotective activity in GalN/LPS -stimulated ICR mouse assessed as decrease in caspase-3 activity at 200 mg/kg, ip administered 1 hr prior to GalN/LPS challenge measured after 8 hrs of GalN/LPS injection relative to control; type: functional; design: scale not given: the % may be the effect or the level left; details: route intraperitoneal
# Summary of the method: (§2)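 Liver taken 8 h after GalN (700 mg/kg)/LPS (10 μg/kg) ip, homogenized in 25 mM Tris, 5 mM MgCl2, 1 mM EGTA with protease inhibitors; 40000g supernatant, 10 mM DTT added. 30 μg protein preincubated 15 min at room temperature in HEPES/EDTA/NaCl/Triton/DTT buffer, then 200 μM peptide substrate (DEVD for caspase-3, IETD for caspase-8) at 37 °C; fluorescence (400/490 nm) read at 120 min; expressed as % of control.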
# [6] = tested on: Mus musculus; assay: Hepatoprotective activity in GalN/LPS -stimulated ICR mouse assessed as decrease in ratio of phosphorylated BimL protein expression level at 200 mg/kg, ip administered 1 hr prior to GalN/LPS challenge measured after 3 hrs of GalN/LPS injection by Western blotting; type: functional, organism-based; design: dose 200 mg/kg; summary of the method: as §1
# [7] = tested on: Mus musculus; assay: Hepatoprotective activity in GalN/LPS -stimulated ICR mouse assessed as decrease in Bid expression level at 200 mg/kg, ip administered 1 hr prior to GalN/LPS challenge measured after 3 hrs of GalN/LPS injection by Western blotting; type: functional, organism-based; design: dose 200 mg/kg; summary of the method: as §1
# [8] = tested on: Mus musculus; assay: Hepatoprotective activity in GalN/LPS -stimulated ICR mouse assessed as decrease in serum TNFalpha level at 200 mg/kg, ip administered 1 hr prior to GalN/LPS challenge measured after 1 hr of GalN/LPS injection by ELISA; type: functional; details: route intraperitoneal
# Summary of the method: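 Male ICR mice dosed ip (10% Tween 80–saline) 1 h before ip GalN 700 mg/kg plus LPS 10 μg/kg. Serum TNF-α quantified 1 h after challenge by mouse ELISA kit following kit instructions. 8–10 mice per group.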
# [9] = tested on: Mus musculus; assay: Hepatoprotective activity in GalN/LPS -stimulated ICR mouse assessed as suppression of cytochrome c level at 200 mg/kg, ip administered 1 hr prior to GalN/LPS challenge measured after 8 hrs of GalN/LPS injection by Western blotting; type: functional, organism-based; design: dose 200 mg/kg
# Summary of the method: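 Male ICR mice; compound in 10% Tween 80–saline ip 1 h before ip GalN 700 mg/kg/LPS 10 μg/kg; liver taken 8 h later. Cytosolic fraction prepared by NE-PER extraction. 50 μg cytosolic protein run on 12% SDS-PAGE, blotted to nitrocellulose, blocked with 5% nonfat milk/PBS, probed 1 h at room temperature with monoclonal anti-cytochrome c, β-actin as reference, HRP secondary. 8–10 mice per group.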
# [10] = tested on: Mus musculus; assay: Hepatoprotective activity in GalN/LPS -stimulated ICR mouse assessed as decrease in caspase-8 activity at 200 mg/kg, ip administered 1 hr prior to GalN/LPS challenge measured after 8 hrs of GalN/LPS injection relative to control; type: functional; design: scale not given: the % may be the effect or the level left; details: route intraperitoneal; summary of the method: as §2
# [11] = tested on: Mus musculus; assay: Hepatoprotective activity in GalN/LPS -stimulated ICR mouse assessed as decrease in Bax expression level at 200 mg/kg, ip administered 1 hr prior to GalN/LPS challenge measured after 3 hrs of GalN/LPS injection by Western blotting; type: functional, organism-based; design: dose 200 mg/kg; summary of the method: as §1
# [12] = tested on: Mus musculus; assay: Hepatoprotective activity in GalN/LPS -stimulated ICR mouse assessed as reduction in number of apoptotic hepatocytes at 200 mg/kg, ip administered 1 hr prior to GalN/LPS by TUNEL assay; type: functional, organism-based; design: dose 200 mg/kg; details: Hepatocyte
# Summary of the method: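 Liver sections from male ICR mice pretreated ip 1 h before GalN (700 mg/kg)/LPS (10 μg/kg). Apoptotic hepatocytes detected with an in situ TUNEL kit; TUNEL-positive cells counted microscopically across 200 histological fields.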
# [13] = tested on: Mus musculus; assay: Hepatoprotective activity in GalN/LPS -stimulated ICR mouse assessed as reduction in phosphorylated JNK p-54 expression level at 200 mg/kg, ip administered 1 hr prior to GalN/LPS challenge measured after 3 hrs of GalN/LPS injection by Western blotting; type: functional, organism-based; design: dose 200 mg/kg; summary of the method: as §1
# [14] = tested on: Mus musculus; assay: Hepatoprotective activity in ip dosed ICR mouse assessed as reduction in GalN/LPS-induced mortality at 200 mg/kg, ip administered 1 hr prior to GalN/LPS challenge measured after 24 hrs of GalN/LPS injection; type: functional, organism-based; design: dose 200 mg/kg
# Summary of the method: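 15 male ICR mice per group received compound (25–200 mg/kg) in 10% Tween 80–saline ip 1 h before ip GalN 700 mg/kg plus E. coli 026:B6 LPS 10 μg/kg in PBS; survival monitored over 24 h after challenge.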
# [15] = tested on: Mus musculus; assay: Hepatoprotective activity in ICR mouse assessed as reduction in GalN/LPS-induced mortality at 200 mg/kg, ip administered 1 hr prior to GalN/LPS challenge measured after 24 hrs of GalN/LPS injection; type: functional, organism-based; design: dose 200 mg/kg; scale not given: the % may be the effect or the level left
# Summary of the method: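 Male ICR mice (25–30 g), fasted overnight with water ad libitum. Pretreatment ip, suspended in 10% Tween 80–saline, 1 h before ip GalN (700 mg/kg) plus E. coli 026:B6 LPS (10 μg/kg) in PBS. Survival monitored for 24 h after GalN/LPS; 15 mice per group.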
Compound,inhibition [1],Activity [2],inhibition [3],inhibition [4],Activity [5],inhibition [6],inhibition [7],Activity [8],inhibition [9],Activity [10],inhibition [11],Activity [12],inhibition [13],Activity [14],Activity [15]
O=c1cc(-c2ccc(O)c(O)c2)oc2cc(O)cc(O)c12 [LUTEOLIN],Active,1059 U/L,Active,Active,251.7%,Active,Active,574.2 pg/mL,Active,176.8%,Active,Active,Active,Dose-dependent effect,
SILYMARIN,,,,,,,,,,,,,,,13.3%
